# Compound activity deposited in PubChem BioAssay by several laboratories.
# NS3 helicase inh – inhibitors of HCV NS3 helicase, primary screen, biochemical, Cy5 molecular beacon fluorescence; inhibition, % at 10.9 µM; Hepatitis C virus NS3 helicase; NS3 helicase DNA unwinding; AID 1800, 2009; actives 0.56% (n = 290,000);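 active = inhibition above the mean of all tested compounds plus 3 SD, set per campaign, cut at about 35% in these data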;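 also: 0% = DMSO wells and 100% = thioflavine S control wells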
#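 Compound dosing – single dose, 10.9 µM nominal final, DMSO 0.8% final · System – NS3 helicase fragment of HCV · Buffer or medium – MOPS pH 6.5, MgCl2, DTT, Tween20, BSA · Signal – Cy5 beacon fluorescence read at start and 1 h · Also added – annealed dual-labelled DNA beacon duplex, ATP-started · Schedule – 1 h at 25 °C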
# DNA FID counter – compounds displacing fluorescent DNA intercalator, primary screen, artefact control for HCV NS3 helicase inhibitor project, biochemical, FID fluorescence. DNA fluorescent intercalator displacement. inhibition, % at 7.9 µM. actives 0.17% (n = 290,000). AID 1845, 2009; in the data active = inhibition above about 37%;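 also: 0% = vehicle and 100% = reference compound; higher means more ethidium bromide displaced from hairpin DNA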
# PP1 inh – PP1-alpha phosphatase inhibitors, primary screen, counter-screen for PP5 inhibitor project, biochemical, fluorescence, OMFP substrate, single point; Serine/threonine-protein phosphatase PP1-alpha catalytic subunit (Homo sapiens), P62136; purified PP1alpha; inhibition, % at 6.7 µM; actives 0.9% (n = 320,000); AID 2235, 2010;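 active = inhibition above the mean inhibition of all tested compounds plus 3 SD, computed separately for each screening campaign, cut at about 15% in these data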
# HIF act – HIF pathway transcriptional activators, primary screen, cell-based, U2OS HRE-luciferase, luminescence; U2OS HRE-luciferase reporter; normalized: DMSO 0%, desferrioxamine 100%; activation, % at 7.5 µM (by protocol); actives 0.32% (n = 300,000); AID 1910, 2009;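 active = mean activation of at least 10% of the iron chelator positive control signal, with at least half of replicates also reaching 10%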
# PP5 primary – PP5 phosphatase inhibitors, primary screen, biochemical, fluorescence; purified PP5c, OMFP substrate fluorescence; actives 0.18% (n = 320,000); Serine/threonine-protein phosphatase 5 (Homo sapiens), P53041; inhibition, % at 6.7 µM;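 active = inhibition above the campaign's mean inhibition across all tested compounds plus 3 SD, cut at about 9.5% in these data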;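 also: 0% = DMSO only and 100% = 100 µM cantharidin control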
# Target sequence (P53041 whole entry, looked up): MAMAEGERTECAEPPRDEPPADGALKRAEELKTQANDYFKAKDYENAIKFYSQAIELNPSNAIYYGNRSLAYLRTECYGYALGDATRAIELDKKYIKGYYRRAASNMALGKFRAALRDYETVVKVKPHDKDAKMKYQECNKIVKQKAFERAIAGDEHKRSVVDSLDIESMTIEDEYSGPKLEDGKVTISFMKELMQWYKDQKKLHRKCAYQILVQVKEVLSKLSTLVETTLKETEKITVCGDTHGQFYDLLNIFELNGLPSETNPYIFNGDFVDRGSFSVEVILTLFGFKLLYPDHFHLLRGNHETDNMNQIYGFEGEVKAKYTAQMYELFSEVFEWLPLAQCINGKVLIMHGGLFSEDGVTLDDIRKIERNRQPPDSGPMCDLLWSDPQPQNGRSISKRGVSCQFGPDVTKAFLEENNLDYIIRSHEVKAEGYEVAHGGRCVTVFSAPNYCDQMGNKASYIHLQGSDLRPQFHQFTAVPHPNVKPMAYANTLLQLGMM
# The depositor's hits bear a star; nt = not tested or not shown. The list is not random: actives were taken first. Their share in the collection is about 1.9%.
SMILES,NS3 helicase inh,DNA FID counter,PP1 inh,HIF act,PP5 primary
COc1ccc(-c2cc3c(=O)n(CC(=O)NCCCN4CCC(N5CCCCC5)CC4)nc(C)n3n2)cc1,-24,42*,-4,0,1
C#CCOCCOCCOCCNc1nc(N2CCN(C(=O)[C@H](CCCCN)n3cc([C@@H](N)CO)nn3)CC2)nc(N2CCN(C(=O)[C@H](Cc3cc4ccccc4[nH]3)n3cc([C@@H](N)CC(C)C)nn3)CC2)n1,-64,49*,5,-2,1
O=c1[nH]c(C2CCN(S(=O)(=O)/C=C/c3ccccc3)CC2)nc2c1nnn2Cc1ccccc1,-13,-40,15*,0,2
COC(=O)c1c(C(=O)OC)c(-c2ccc(Cl)cc2)n2c1CS(=O)(=O)C2,4,-9,-3,0,4
COc1ccc(-c2nn(-c3ccccc3)cc2C2CC(c3cccs3)=NN2C(=O)CCC(=O)O)cc1 (stereo not given),-1,-10,0,0,-1
COCCN(CC1CCCN(C2Cc3ccccc3C2)C1)C(=O)CCC(N)=O (stereo not given),-9,3,-1,0,2
CCOC(=O)C1CCCN(S(=O)(=O)c2cccc3cccnc23)C1 (stereo not given),2,-13,-4,0,1
COc1cc(C2C(C(=O)c3ccco3)=C(O)C(=O)N2c2cc(C)on2)cc(Br)c1O (stereo not given),15,-8,-1,-1,0
CN1CCN(CCNC(=O)c2ccc3nc(-c4ccc(F)cc4)c(-c4ccc(F)cc4)nc3c2)CC1,-87,47*,-3,-2,1
Cc1cc(-c2nnnn2-c2cc(Cl)cc(Cl)c2)no1,-12,0,-4,13*,-1
C[C@H](c1ccccc1)n1nnc(COCc2ccccc2)c1C#CCOCc1ccccc1,nt,nt,6,0,1
COc1ccc(OC)c(Nc2nc(NCCCN(C)C)nc(N)c2[N+](=O)[O-])c1,-22,41*,7,-5,3
O=C(N/N=C/c1cc(Br)cc(Cl)c1O)c1ccc2c(c1)OCO2,nt,nt,4,19*,0
Cc1ccccc1N1CCN(C2=NC(=O)/C(=C\c3cccs3)S2)CC1,-14,-16,11,4,1
Cc1ccc2nc(-c3ccncc3)c(NC3CCCCC3)n2c1,-6,-10,0,452*,0
CCN(CC)c1ccc(NC(=O)CSc2nc3nc(C)cc(C)c3c(=O)[nH]2)cc1,nt,nt,0,386*,1
COc1ccc(NC2CC(=O)N(C(C)C)C2=O)cc1 (stereo not given),11,-5,-1,1,2
COc1ccc(C2c3c(-c4cc(Cl)c(C)cc4O)n[nH]c3C(=O)N2Cc2cccnc2)cc1OC (stereo not given),-2,-4,15*,0,4
CCOC(=O)C(NC(C)=O)(N1CCOCC1)C(F)(F)F (stereo not given),6,2,-5,49*,0
CC(C)(C)NC(=O)COC(=O)c1ccc(Cl)nc1,4,-1,1,71*,0
Cc1cc(CN(C)C(=O)C2CCC(=O)N(CCc3cccc(F)c3)C2)on1 (stereo not given),3,-11,-4,1,0
CCOc1ccc(C(=O)NCC(=O)N2CC=C(c3ccccc3)CC2)cc1OCC,nt,nt,2,0,1
CCCCNc1c(-c2ccc(-c3ccc(C(C)=O)cc3)c(OC)c2)nc2cnccn12,nt,nt,17*,0,5
Cc1ccn2c(NC3CCCC3)c(-c3ccncc3)nc2c1,-18,-10,-1,0,3
O=C(N/C(=C\c1ccc(Br)cc1)C(=O)N1CCOCC1)c1ccccc1Cl,-3,-48,1,0,0
SMILES,NS3 helicase inh,DNA FID counter,PP1 inh,HIF act,PP5 primary
CCCN(CCC)C(=O)c1cc(S(=O)(=O)N2CCCCC2)c[nH]1,7,-45,0,0,1
CC(=O)N=c1n(C)c2ccccc2n1CCOc1ccccc1,7,-9,-1,1,2
CCOc1cc(/C=C2\C(=O)N(c3cccc(C(=O)O)c3)N=C2C(F)(F)F)ccc1OCC(=O)Nc1ccccc1OC,4,43*,17*,0,-1
COc1cccc(/C=N/NC(=O)CSc2ccccc2C)c1O,3,-18,13,12*,0
CCc1ccc(OCC(=O)Nc2ccc(S(=O)(=O)Nc3cc(C)on3)cc2)c(Br)c1,-16,-48,3,0,4
CCCNC(=O)c1ccc(N2CCC3(CC2)CC(c2cccc(Br)c2)=NO3)c(NC(=O)c2cccc(C)c2)c1,nt,nt,16*,-1,3
COc1cc2c(-c3ccc4cc[nH]c4c3)c(-c3ccc(C#N)cc3)oc(=O)c2cc1OC,nt,nt,9,nt,3
Cc1ccccc1C(=O)N/N=C1/SCC(=O)N1Cc1ccccc1,-2,4,-3,0,1
Cc1[nH]c2ccccc2c1/C=N/n1cnnc1,-3,0,-5,0,2
Cc1cc(C2=NNC(=Nc3ccccc3)SC2)c(C)n1C,0,-6,16*,2,0
C=CCOc1cccc(C2C(C(=O)c3cc4ccccc4o3)=C(O)C(=O)N2c2cc(C)on2)c1 (stereo not given),32,-35,28*,1,2
CCC1CCCCN1S(=O)(=O)c1ccc(C(=O)Nc2nnc(C3=COCCO3)o2)cc1 (stereo not given),29,-45,17*,0,2
CC(=O)NC(c1cccc([N+](=O)[O-])c1)c1ccc2cccnc2c1O (stereo not given),19,-10,nt,231*,nt
CC(C)Cc1nnc(NC(=O)C2CCN(C(=O)c3ccc(F)cc3)CC2)s1,nt,nt,-4,0,2
CN(CCC#N)C(=S)NC(=O)c1ccc(S(=O)(=O)N2CCOCC2)cc1,4,-4,-2,0,-1
CCc1nnc(NS(=O)(=O)c2ccc(N/C=C/C(=O)c3ccc(OC)cc3)cc2)s1,22,-29,-1,0,0
C#CCOCCOCCOCCNc1nc(N2CCN(C(=O)[C@H]([C@@H](C)CC)n3cc([C@@H](N)Cc4ccc(O)cc4)nn3)CC2)nc(N2CCN(C(=O)[C@H](CCCCN)n3cc([C@@H](N)CO)nn3)CC2)n1,-70,58*,5,0,3
CCOc1cc(CNC(C)(C)C)ccc1OCC(=O)Nc1cccc(C(F)(F)F)c1,-47,38*,-4,0,5
CC(c1ccccc1)N1C(=O)c2ccc(C(=O)Nc3ccccc3C(=O)O)cc2C1=O (stereo not given),-17,43*,11,0,7
Cc1cccc(OCc2nnc(-c3ccc(F)cc3)o2)c1,nt,nt,4,nt,1
